From ChEMBL document CHEMBL1129932, “Novel naphthalene derivatives as inhibitors of human immunoglobulin E antibody production” (J Med Chem, 1997) come the findings set out here.

SMILES strings stand for the structures.

A short description of assay [1]: Tested for human PBMC cell viability, cultured with alpha-CD40, IL-4 and IL-10 at 3 uM (a negative number means enhancement of cell viability). The class given is functional. The essentials:
(§1)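 Viability was read in the same 14-day PBMC cultures (2×10^6 cells/mL, triplicate) with IL-4 0.1 μg/mL, IL-10 0.2 μg/mL and α-CD40 2 μg/mL. After the medium was removed, alamar blue was added for 2 h and fluorescence was read (excitation 530 nm, emission 590 nm). Suppression (%) = (without − with compound)/without × 100.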

A short description of assay [2]: Inhibitory activity against IgG antibody production in PBMC. The class given is functional. The settings on record: Homo sapiens. The essentials: (§2)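 Human PBMC from healthy donors (final 2×10^6 cells/mL, triplicate) were cultured in RPMI 1640 with 10% FCS, glutamine and antibiotics. IL-4 (0.1 μg/mL), IL-10 (0.2 μg/mL) and α-CD40 (2 μg/mL) were added on day 0, with or without compound. After 14 days, IgG in the medium was measured by ELISA. Suppression (%) = (level without − level with compound)/level without × 100.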

A short description of assay [3]: Inhibitory activity against IgE antibody production in PMBC cells. The class given is functional, cell-based. The note with it: Homo sapiens. The essentials:
(§3)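 Human PBMC from healthy donors (final 2×10^6 cells/mL) were cultured in triplicate in RPMI 1640 with 10% FCS, 2 mM glutamine and penicillin/streptomycin. On day 0 they received IL-4 0.1 μg/mL, IL-10 0.2 μg/mL and α-CD40 2 μg/mL, with or without compound. After 14 days, IgE in the medium was measured by ELISA. Suppression (%) = (without − with compound)/without × 100, and IC50 was given for active compounds.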

Assay [4] in a line: In vitro inhibition of IgG antibody production in human PBMC cultured with alpha-CD40, IL-4 and IL-10 at 3 uM concentration […]. The class given is functional.
A short description of assay [5]: In vitro inhibition of IgE antibody production in human PBMC cultured with alpha-CD40, IL-4 and IL-10 at 3 uM concentration. The class given is functional. The essentials: as §3
A short description of assay [6]: In vitro inhibition of IgE antibody production in human PBMC cultured with alpha-CD40, IL-4 and IL-10 at 3 uM concentration (negative means enhancement of antibody biosynthesis). The class given is functional. The essentials:
as §3

Assay [7] can be described thus: Compound was tested for inhibition of IgE production on human PBMC culture after treating with IL-4, alpha-CD40, IL-10. It is filed as functional. The essentials: as §3
For a further assay, the species on record is Homo sapiens. In words: Compound was tested for inhibition of PGE-2 production by human lung fibroblast WI-38 stimulated with interleukin-1-alpha (IL-1alpha) and [Ca2+] ionophore A-23187. It is filed as functional. The essentials:
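WI-38 human lung fibroblasts (2×10^5 cells/mL) were grown to confluence over 4 days, then serum-starved overnight in medium with 0.5% BSA. Medium was replaced with 0.5% BSA medium containing IL-1α 10 ng/mL, with or without compound, and incubated overnight at 37 °C. Released PGE2 was measured by ELISA kit.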

Assay [8] has as its system RBL-1. The assay is described as follows: Compound was tested for inhibition of LTB4 production by rat basophilic leukemia cells(RBL-1) stimulated with A-23187. The class given is functional, cell-based. The essentials: (§4)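 RBL-1 cells were maintained in DMEM with 10% FCS. Cells were preincubated with or without compound for 10 min at 37 °C, then stimulated with A23187 at a final 2 μM for 5 min. The reaction was stopped, and LTB4 in the centrifuged supernatant was measured by ELISA kit.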

Assay [9] in a line: In vitro inhibition of IgE antibody production in human PBMC cultured with alpha-CD40, IL-4 and IL-10 at 3 uM concentration […]. It is filed as functional.
Assay [10] in a line: Compound was tested for inhibition of IgE production on human PBMC culture after treating with IL-4, HC. The class given is functional. The essentials: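 PBMC at a final 2×10^6 cells/mL were cultured in triplicate in RPMI 1640 with 10% FCS, 2 mM glutamine and penicillin/streptomycin. IL-4 (0.1 μg/mL) and HC (1 μM) were added on day 0, with or without compound. After 14 days, IgE in the medium was measured by ELISA. Suppression (%) = (level without compound − level with compound)/level without compound × 100.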

The nature of assay [11]: Tested for human PBMC cell viability, cultured with alpha-CD40, IL-4 and IL-10 at 3 uM. The class given is functional. The essentials:
as §1

Assay [12] is described as follows: In vitro inhibition of IgG antibody production in human PBMC cultured with alpha-CD40, IL-4 and IL-10 at 3 uM concentration. The class given is functional. The essentials: as §2
In assay [13] the test system is RBL-1. The assay is described as follows: Compound was tested for inhibition of LTB4 production by rat basophilic leukemia cells (RBL-1) stimulated with A-23187. It is filed as functional, cell-based. The essentials: as §4
Assay [14] is described as follows: Inhibitory activity against IgE antibody production in PBMC. The settings on record: Homo sapiens. It is filed as functional. The essentials:
as §3

For a further assay, the system named is B-cell line. The assay is described as follows: Compound was tested for inhibition of IgE production on mouse B cells after treating with IL-4, LPS. The class given is functional, cell-based. The essentials: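 B cells came from DBA/2 splenocytes depleted with anti-mouse T cell serum plus rabbit complement, then fractionated by gradient centrifugation. They were cultured in RPMI 1640 with 10% FCS and LPS at a final 2 μg/mL. After 1 day, mouse IL-4 was added at a final 50 ng/mL. Culture continued for 6 days, and IgE in the media was measured by ELISA.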

As to `O=C(Nc1ccccc1C(=O)O)c1ccc(Oc2ccccc2)cc1`, the Cell viability in [1] is reported as -1.4. The IC50 in assay [2] was greater than 10000 nM; in assay [3] it was 3280 nM. In addition, the Suppression is recorded as -1.8% in assay [4] and 46% in assay [5].
Regarding `CC(C)(C(=O)Nc1ccccc1C(=O)O)c1ccc(Oc2ccc3ccccc3c2)cc1`, the Suppression in assay [6] is -30.4%; in [4], -5.4%. Besides, the Cell viability in assay [1] is -11.3.
Regarding `O=C(Nc1ccccc1C(=O)O)c1ccc(Oc2ccc3ccccc3c2)cc1`, the Cell viability in assay [1] is -7.4. The concentration for half-maximal inhibition (IC50) in assay [7] was 1300 nM; in assay [2] it was 38000 nM; in the assay filed under Homo sapiens it was 10000 nM; in the assay with RBL-1 [8] it was 400 nM. Besides, the Suppression in assay [4] is on record as -16.9%; in assay [5], 64.8%.
Regarding `O=C(Nc1ccccc1-c1nn[nH]n1)c1ccc(Oc2ccc3ccccc3c2)cc1`, in assay [1], the Cell viability is -13.6. For the same compound, the Suppression in assay [4] is reported as -18.7%; in assay [9] it was -74.5%.
On to `O=C(Cc1ccc(Oc2ccc3ccccc3c2)cc1)Nc1ccccc1C(=O)O`, for which the IC50 was 600 nM in assay [7]; 4300 nM in [2]; 1900 nM in [10]; 10000 nM in the assay listed under Homo sapiens; 700 nM with RBL-1 [13]. In addition, the Cell viability in assay [11] was found to be 11.4. Also, the Suppression in assay [12] is 31.2%; in [5] it was 86.6%.
In the case of `O=C(Nc1ccccc1C(=O)O)c1ccc(COc2ccc3ccccc3c2)cc1`, the Suppression in assay [6] is on record as -6.1%; in assay [4] it was -16.1%. Further, the IC50 in assay [7] was greater than 3000 nM; in the assay filed under Homo sapiens, less than 1000 nM.
`O=C(Nc1ccccc1C(=O)O)c1cccc(Oc2ccc3ccccc3c2)c1`: in assay [1], the Cell viability is -23.6. Also, the Suppression in assay [4] is -16%; in assay [9], -26.2%.
Turning to `O=C(O)c1cccc(NC(=O)c2ccc(Oc3ccc4ccccc4c3)cc2)c1`, the Cell viability in assay [1] was -14.5. Moreover, the Suppression is 2.5% in assay [12] and -29.6% in assay [9].
For the compound `O=C(CCc1ccc(Oc2ccc3ccccc3c2)cc1)Nc1ccccc1C(=O)O`, the Cell viability in [1] is recorded as -2.9. Besides, the Suppression is -41.2% in assay [4] and 8.5% in assay [5].
`Nc1ccccc1NC(=O)c1ccc(Oc2ccc3ccccc3c2)cc1`: the Cell viability in [11] is -9.3. For the same compound, the Suppression was 3.3% in assay [12] and 31.6% in assay [5].
Take `NC(=O)c1ccccc1NC(=O)c1ccc(Oc2ccc3ccccc3c2)cc1`: the Cell viability in [11] came out at 7.3. For the same compound, the Suppression in assay [12] was 10.8%; in assay [5], 8.6%.
With `O=C(O)c1ccccc1C(=O)Nc1ccc(Oc2ccc3ccccc3c2)cc1`, in assay [11], the Cell viability is given as 1.5. Also, the Suppression is reported as -23.1% in assay [4] and -11.8% in assay [9].
Regarding `O=C(Nc1ccccc1C(=O)O)c1ccc(Cc2ccc3ccccc3c2)cc1`, the Cell viability in assay [1] is on record as -1.1. Besides, the results for the Suppression in [4] and in assay [5] were -21.1% and 9.5%, respectively.
Turning to `O=C(O)c1ccc(Oc2ccc3ccccc3c2)cc1`, the Suppression in assay [4] is reported as -4.8%; in assay [9], -4.6%.
For `O=C(Nc1ccccc1C(=O)O)c1ccc(Sc2ccc3ccccc3c2)cc1`, the results for the Suppression in [4] and in assay [5] were -2.8% and 25.8%, respectively.
For the compound `O=C(Nc1ccccc1C(=O)O)c1ccc(C(=O)c2ccc3ccccc3c2)cc1`, the values for the Suppression in assay [12] and in assay [5] were 5.4% and 10.3%, respectively.
Regarding `O=C(CCCC1CC1/C=C/c1ccc2ccccc2c1)Nc1ccccc1C(=O)O` (centres undefined), the IC50 in assay [14] is 1880 nM; in [2] it was greater than 10000 nM. For the same compound, the Cell viability in assay [1] was -2.6%. Moreover, the Suppression in assay [4] is -0.5%; in assay [5], 63%.
Take `CN(C(=O)c1ccc(Oc2ccc3ccccc3c2)cc1)c1ccccc1C(=O)O`: the Cell viability in assay [1] is reported as -5.1. In addition, the Suppression in assay [12] is listed as 10.1%; in [9] it was -27.7%.
Turning to `O=C(Nc1ccccc1C(=O)O)c1ccc(Oc2ccc3ccccc3c2)c([N+](=O)[O-])c1`, the Cell viability in [11] worked out at 19.1. Further, the values for the Suppression in assay [12] and in assay [5] were 36.9% and 93%, respectively.
As to `CC(C(=O)Nc1ccccc1C(=O)O)c1ccc(Oc2ccc3ccccc3c2)cc1` (centres undefined), the Cell viability in assay [1] is -2.1. The Suppression was -15.9% in assay [4] and 8.7% in [5].
Regarding `O=C(Nc1ccccc1C(=O)O)c1ccc(Oc2ccc3cc(O)ccc3c2)cc1`, the IC50 was 1200 nM in assay [14] and greater than 10000 nM in assay [2]. Further, in assay [11], the Cell viability worked out at 5.2. Besides, the Suppression was -8.7% in assay [4] and 76.6% in assay [5].
As for `O=C(Nc1ccccc1C(=O)O)c1ccc(Oc2cccc3ccccc23)cc1`, the concentration for half-maximal inhibition (IC50) came out at 1570 nM in assay [14] and 2320 nM in assay [2]. Further, the Cell viability in [1] was -6.5. The Suppression in assay [12] turned out to be 64.7%; in [5], 96.9%.
Take `O=C(O)c1ccccc1NCc1ccc(Oc2ccc3ccccc3c2)cc1`: the Cell viability in [1] is -1.7. The Suppression is given as -4.5% in [4] and 21.9% in assay [5].
As to `O=C(Cc1ccc(Oc2ccc3cc(OCc4ccccc4)ccc3c2)cc1)Nc1ccccc1C(=O)O`, the 50% inhibitory concentration (IC50) in assay [7] is 8.3 nM; in assay [2] it was 42 nM; with B-cell line, 12 nM; with RBL-1 [13], 1200 nM. The Cell viability in assay [11] was determined as 58.2. Further, the Suppression came out at 91.7% in assay [12] and 95.1% in assay [5].
Consider `O=C(O)c1ccc(NC(=O)c2ccc(Oc3ccc4ccccc4c3)cc2)cc1`, for which the Cell viability in [1] is -16.1. Also, the Suppression in [12] stood at 24.4%; in assay [9] it was 6.4%.
